Data: PMC10092221 (Journal of Clinical Pharmacology, 2022)
“And” between values parts separate entries of the source, which are not always exact repeats. Identical values can stand only once. Like-named read-outs stand apart in the source and are kept apart here.

Experiments:
[1] = Capmatinib/CMN288 pharmacokinetics, inhibition cohort; type: in vivo, human (healthy subjects); details: for AUCinf geometric mean ratio (90%CI) / AUClast geometric mean ratio (90%CI) / Cmax geometric mean ratio (90%CI): itraconazole + capmatinib 200 mg / capmatinib alone
How it was run: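 Inhibition cohort of healthy subjects (n = 27): a single fasted oral 200 mg dose on day 1, then a 4-day washout. Itraconazole 200 mg was given daily on days 5–14, and 200 mg test compound was dosed 1 h after the sixth itraconazole dose (day 10). Plasma was sampled serially to 96 h after each dose and assayed by validated LC-MS/MS (LLOQ ≈1.0 ng/mL). Test/reference ratios are antilogged point estimates with 2-sided 90%CIs.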

[2] = Capmatinib/CMN288 pharmacokinetics, induction cohort; type: in vivo, human (healthy subjects); details: for AUC(0-inf): AUCinf; for AUC(0-t): AUClast; for AUCinf geometric mean ratio (90%CI) / AUClast geometric mean ratio (90%CI) / Cmax geometric mean ratio (90%CI): rifampicin + capmatinib 400 mg / capmatinib alone
How it was run: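 Healthy subjects (induction cohort, n = 26) received a single fasted oral 400 mg dose on day 1, then a 4-day washout. Rifampicin 600 mg was given daily on days 5–13, with 400 mg test compound coadministered with the sixth dose on day 10. Serial plasma was drawn to 72 h after each dose and frozen <–70°C. Parent and metabolite were measured by validated LC-MS/MS (LLOQ ≈1.0 ng/mL). Ratios are antilogged 90%CIs.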

[3] = type: in vivo, human (healthy subjects); details: for Maximum increase of serum creatinine concentration from baseline: at 24 hours
How it was run: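 Blood was drawn from healthy subjects at 0, 2, 4, 8, 24, 48 and 72 h after the day-1 single fasted oral dose: 200 mg in the inhibition cohort, 400 mg in the induction cohort. Creatinine and cystatin C were measured in each sample. Change from baseline was summarized descriptively by time point.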

Safety assessment = type: in vivo, human (healthy subjects)
MATE1 = details: read-out: Ki, MATE1 inhibition; in vitro; ref Novartis data on file; cited from earlier work
MATE2K = details: read-out: Ki, MATE2K inhibition; in vitro; ref Novartis data on file; cited from earlier work
[4] = therapeutic dose 400 mg twice daily, cited from earlier work
OATP1B1 = details: cited from earlier work
OATP1B3 = details: cited from earlier work
[5] = healthy subjects, used for sample size; cited from earlier work
[6] = capmatinib + itraconazole compared to capmatinib alone
[7] = inhibition cohort, healthy subjects, single oral capmatinib 200 mg + itraconazole 200 mg/day, plasma
[8] = inhibition cohort, healthy subjects, single oral capmatinib 200 mg alone, plasma
[9] = capmatinib + rifampicin compared to capmatinib alone
[10] = human, plasma, po, adjusted geometric mean, induction cohort, healthy subjects, single oral capmatinib 400 mg + rifampicin 600 mg/day, plasma
[11] = human, plasma, po, geometric mean (geometric CV%), induction cohort, healthy subjects, single oral capmatinib 400 mg + rifampicin 600 mg/day, plasma
[12] = human, plasma, po, mean (CV%), induction cohort, healthy subjects, single oral capmatinib 400 mg + rifampicin 600 mg/day, plasma
[13] = induction cohort, healthy subjects, single oral capmatinib 400 mg + rifampicin 600 mg/day, plasma
[14] = induction cohort, healthy subjects, single oral capmatinib 400 mg alone, plasma
[15] = single dose 200 mg capmatinib, inhibition cohort
[16] = single dose 400 mg capmatinib, induction cohort
[17] = induction cohort N=26 (capmatinib 400 mg, rifampicin 600 mg/day)
[18] = inhibition cohort N=27 (capmatinib 200 mg, itraconazole 200 mg/day)

CNC(=O)c1ccc(-c2cnc3ncc(Cc4ccc5ncccc5c4)n3n2)cc1F [Capmatinib]
Increase of geometric mean AUCinf with itraconazole [1, 6]: 42% | Increase of geometric mean AUClast with itraconazole [1, 6]: 41% | AUC(0-t) ([1]; human, plasma, po, 200 mg): 5430 ng·h/mL | AUC(0-inf) ([1]; human, plasma, po, AUCinf, geometric mean (geometric CV%), inhibition cohort, healthy subjects, single oral capmatinib 200 mg + itraconazole 200 mg/day, plasma): 7450 ng·h/mL | Cmax ([1]; human, plasma, po, adjusted geometric mean, inhibition cohort, healthy subjects, single oral capmatinib 200 mg + itraconazole 200 mg/day, plasma): 1300 ng/mL | Cmax ([1]; human, plasma, po, geometric mean (geometric CV%), inhibition cohort, healthy subjects, single oral capmatinib 200 mg + itraconazole 200 mg/day, plasma): 1290 ng/mL | Cmax ([1]; human, plasma, po, mean (CV%), inhibition cohort, healthy subjects, single oral capmatinib 200 mg + itraconazole 200 mg/day, plasma): 1410 ng/mL | AUCinf, adjusted geometric mean [1, 7]: 7360 ng·h/mL | AUCinf, mean (CV%) [1, 7]: 7680 (24.3) ng · h/mL | AUClast, adjusted geometric mean [1, 7]: 7340 ng·h/mL | AUClast, mean (CV%) [1, 7]: 7660 (24.5) ng · h/mL | CL/F, geometric mean (geometric CV%) [1, 7]: 26.8 (26.4) L/h | CL/F, mean (CV%) [1, 7]: 27.8 (28.1) L/h | t1/2, geometric mean (geometric CV%) [1, 7]: 6.05 (31.3) h | t1/2, mean (CV%) [1, 7]: 6.34 (32.8) h | tmax, median (range) [1, 7]: 2.00 (0.495–4.01) h | AUCinf, geometric mean (geometric CV%) [1, 8]: 5280 (30.6) ng · h/mL | AUClast, adjusted geometric mean [1, 8]: 5220 ng·h/mL | AUClast, geometric mean (geometric CV%) [1, 8]: 5220 (30.6) ng · h/mL | CL/F, geometric mean (geometric CV%) [1, 8]: 37.9 (30.6) L/h | CL/F, mean (CV%) [1, 8]: 39.6 (33.4) L/h | Cmax, adjusted geometric mean [1, 8]: 1260 ng/mL | Cmax, geometric mean (geometric CV%) [1, 8]: 1260 (46.9) ng/mL | Cmax, mean (CV%) [1, 8]: 1380 (40.4) ng/mL | Tmax, median [1, 8]: 1.00 h | tmax, median (range) [1, 8]: 1.00 (0.505–4.00) h | AUCinf geometric mean ratio (90%CI) [1]: 1.42 (1.33–1.52) | AUClast geometric mean ratio (90%CI) [1]: 1.41 (1.29–1.53) | Cmax geometric mean ratio (90%CI) [1]: 1.03 (0.866–1.22) | AUCinf geometric mean ratio (90%CI) ([1]; listed as capmatinib): 1.42 | AUClast geometric mean ratio (90%CI) ([1]; listed as capmatinib): 1.41 | Cmax geometric mean ratio (90%CI) ([1]; listed as capmatinib): 1.03 | Tmax median difference (minimum to maximum differences) ([1]; itraconazole + capmatinib 200 mg vs capmatinib alone): 0.489 (–3.02 to 3.00) h | Decrease of geometric mean AUCinf with rifampicin [2, 9]: 66.5% and 67% | Decrease of geometric mean AUClast with rifampicin [2, 9]: 67.8% | Decrease of geometric mean Cmax with rifampicin [2, 9]: 55.9% and 55% | Tmax ([2]; human, plasma, po, 400 mg): 0.994 h | AUC(0-inf) [2, 10]: 3850 ng·h/mL | AUC(0-inf) [2, 11]: 3890 ng·h/mL | AUC(0-inf) [2, 12]: 4050 ng·h/mL | AUC(0-t) [2, 10]: 3720 ng·h/mL | AUC(0-t) [2, 11]: 3720 ng·h/mL | AUC(0-t) [2, 12]: 3860 ng·h/mL | Cmax [2, 10]: 1350 ng/mL | Cmax [2, 11]: 1350 ng/mL | half-life ([2]; human, plasma, po, t1/2, mean (CV%), induction cohort, healthy subjects, single oral capmatinib 400 mg + rifampicin 600 mg/day, plasma): 11.1 h | CL/F, geometric mean (geometric CV%) [2, 13]: 103 (29.4) L/h | CL/F, mean (CV%) [2, 13]: 107 (26.1) L/h | Cmax, mean (CV%) [2, 13]: 1460 (43.4) ng/mL | t1/2, geometric mean (geometric CV%) [2, 13]: 10.3 (40.8) h | tmax, median (range) [2, 13]: 0.994 (0.478–2.00) h | CL/F, geometric mean (geometric CV%) [2, 14]: 35.4 (24.3) L/h | CL/F, mean (CV%) [2, 14]: 36.4 (23.7) L/h | tmax, median (range) [2, 14]: 0.994 (0.461–3.00) h | AUCinf geometric mean ratio (90%CI) [2]: 0.335 (0.300–0.374) | AUClast geometric mean ratio (90%CI) [2]: 0.322 (0.294–0.353) | Cmax geometric mean ratio (90%CI) [2]: 0.441 (0.387–0.502) | AUCinf geometric mean ratio (90%CI) ([2]; listed as capmatinib): 0.335 | AUClast geometric mean ratio (90%CI) ([2]; listed as capmatinib): 0.322 | Cmax geometric mean ratio (90%CI) ([2]; listed as capmatinib): 0.441 | Change in serum creatinine ([3]; after a single dose of capmatinib, 3-day monitoring): transient increase | Time at which serum creatinine returned to baseline [3, 15]: 48 h | Maximum increase of serum creatinine concentration from baseline [3, 15]: 21% | Time at which serum creatinine returned to baseline [3, 16]: 72 h | Maximum increase of serum creatinine concentration from baseline [3, 16]: 27.3% | Change in serum cystatin C concentration ([3]; single dose capmatinib 200 or 400 mg, both cohorts, 3-day monitoring): no change | Deaths (Safety assessment; either treatment cohort): No deaths were reported | Serious AEs (Safety assessment; either treatment cohort): No serious AEs were reported | AEs suspected to be related to the study treatment (any grade) (Safety assessment; [17]): 10 subjects | Discontinued study treatment due to AEs (Safety assessment; [17]): 1 subjects | AEs suspected to be related to the study treatment (any grade) (Safety assessment; [18]): 13 subjects | Amylase increased, grade 3 (Safety assessment; [18]): 1 subjects | Ki (MATE1): 280 nM | Ki (MATE2K): 290 nM | Cmax ([4]; read-out: Steady-state Cmax, total): 11.6 µM | Steady-state Cmax, unbound ([4]; unbound): 0.464 µM | Substrate of OATP1B1 (OATP1B1): not a substrate | Substrate of OATP1B3 (OATP1B3): not a substrate | Intrasubject coefficient of variation (CV%) for AUC [5]: 22.8% | Intrasubject coefficient of variation (CV%) for Cmax [5]: 29.9%
